High-throughput results: PubChem, several laboratories
Hep lipid drop = modulators of hepatic lipid droplet formation; inhibition, % at 6.5 µM; AML12 mouse hepatocytes, oleate lipid droplets, BODIPY imaging; 0.4% of 240,000 active; AID 1656;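 active = lipid droplet intensity inhibited by at least 50%, with more than 500 cells counted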
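Test system: AML12 mouse liver cells; schedule: overnight exposure; technique: high-content imaging of BODIPY-stained droplets and DAPI nuclei; read-out: % inhibition of corrected integrated BODIPY droplet signal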
ADAM10 inh = ADAM10 inhibition, QFRET primary screen; 0.62% of 370,000 active; inhibition, % at 7 µM; recombinant ADAM10, EDANS/DABCYL FRET peptide cleavage, 3 h;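 active = inhibition above a per-campaign cutoff equal to the mean of compounds falling between control-based bounds plus 3 SD, cut at about 20% in these data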
aDG glyco act = alpha-DG glycosylation activation; Pro5-aDG cells, alpha-DG glycosylation AlphaScreen (IIH6); 0% Pro5, 100% B10-LARGE cell signal; activation, % at 10 µM; 0.22% of 360,000 active; AID 624168;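 active = activation of at least 8% versus controls, or a plate z-score of at least 8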;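 also: Pro5 are CHO cells carrying HIG-tagged alpha-DG that lacks glycosylation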
ADAM17 inh = inhibitors of human ADAM17; AID 720648; 0.83% of 370,000 active; inhibition, % at 6.95 µM; recombinant ADAM17, EDANS/DABCYL FRET peptide cleavage;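 active = inhibition above the mean of compounds lying between control limits plus 3 SD, set per campaign, cut at about 8.5% in these data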
Target sequence (P78536 215-824 limits assumed): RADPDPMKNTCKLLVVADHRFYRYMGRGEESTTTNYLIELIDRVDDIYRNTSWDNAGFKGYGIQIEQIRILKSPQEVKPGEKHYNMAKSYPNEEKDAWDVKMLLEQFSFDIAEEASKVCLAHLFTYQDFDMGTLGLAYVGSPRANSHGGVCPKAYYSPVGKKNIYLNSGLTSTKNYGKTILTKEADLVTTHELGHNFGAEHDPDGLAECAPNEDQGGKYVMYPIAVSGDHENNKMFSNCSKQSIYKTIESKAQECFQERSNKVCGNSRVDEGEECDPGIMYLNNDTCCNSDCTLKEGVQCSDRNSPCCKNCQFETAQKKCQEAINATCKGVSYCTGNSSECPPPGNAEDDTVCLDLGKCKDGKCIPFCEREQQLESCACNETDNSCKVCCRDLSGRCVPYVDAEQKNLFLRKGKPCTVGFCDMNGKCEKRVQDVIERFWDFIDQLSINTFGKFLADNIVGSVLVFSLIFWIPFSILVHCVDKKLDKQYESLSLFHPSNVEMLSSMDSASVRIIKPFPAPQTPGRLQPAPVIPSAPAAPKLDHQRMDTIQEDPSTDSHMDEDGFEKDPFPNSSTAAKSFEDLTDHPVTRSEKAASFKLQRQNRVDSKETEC
V-ATPase pH = alters yeast V-ATPase proton transport; 0.37% of 350,000 active; S. cerevisiae, pHLuorin cytosolic pH fluorescence; response, % at 10 µM; in the data active = response mostly above about 7.3%, no sharp cut-off; inactive = mostly below about 5.4%; also: actives read high
MPTP block = permeability transition pore inhibition. isolated mouse mitochondria, Ca2+ swelling absorbance, 30 min. 1.4% of 360,000 active. inhibition, % at 10 µM. AID 602449;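 active = inhibition of 50% or more, scaled per plate between neutral and stimulator controls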
MPTP counter = membrane potential counter-screen of mitochondrial pore inhibitors; inhibition, % at 10 µM; isolated mitochondria, Rhodamine 123 fluorescence; 78% of 5,000 active; shares compounds with MPTP block; in the data active = inhibition above about 22%
MPTP swell DR = dose response confirmation of mitochondrial permeability transition pore inhibitors | isolated mitochondria swelling, absorbance | 58% of 780 active | shares compounds with MPTP block | AID 651561 | IC50, µM; in the data active = IC50 below about 20 µM
MPTP cs DR = counter-screen for mitochondrial permeability transition pore inhibitors, dose response | shares compounds with MPTP block | IC50, µM | 49% of 780 active | isolated mitochondria counterscreen, fluorescence read-out; in the data active = IC50 below about 80 µM
A number is an active result. Hits are enriched below; roughly 3.1% of the tested compounds scored in any of these assays.

`Nc1nonc1C(=O)NCCNCc1ccccc1` gave Hep lipid drop inactive, ADAM10 inh inactive, aDG glyco act inactive, ADAM17 inh inactive, V-ATPase pH inactive and MPTP block inactive.
`CN(Cc1ccccc1)c1nc(N)nc(Cl)c1C=O` gave ADAM10 inh inactive, aDG glyco act inactive, ADAM17 inh inactive, V-ATPase pH inactive and MPTP block inactive.
For CC(C)NCC(O)Cn1c2c(c3ccccc31)CCc1c-2cnn1-c1ccccc1 (stereo unspecified) the results were ADAM10 inh inactive, aDG glyco act inactive, ADAM17 inh inactive, V-ATPase pH inactive, MPTP block 87 and MPTP counter inactive.
`Cc1cccc(COC[C@H](Cc2ccccc2)N2CCN(C(=O)c3ccc(C(F)(F)F)cc3)CCC2=O)c1` gave ADAM10 inh inactive, aDG glyco act inactive, ADAM17 inh inactive and MPTP block inactive.
Screening CN1CCc2c(n(CC(O)CNCc3ccccc3)c3ccccc23)C1=O (stereo unspecified) returned Hep lipid drop inactive, ADAM10 inh inactive, aDG glyco act inactive, ADAM17 inh inactive, V-ATPase pH inactive and MPTP block inactive.
For O=C(Nc1nnc(-c2ccc(F)cc2)s1)Nc1ccccc1F the results were Hep lipid drop inactive, ADAM10 inh inactive, aDG glyco act inactive, ADAM17 inh inactive, V-ATPase pH inactive and MPTP block inactive.
`CC(/C=N/NC(=O)CSc1nnc(SCc2ccc(C)cc2)s1)=C\c1ccco1` gave ADAM10 inh inactive and ADAM17 inh inactive.
Screening COc1ccc(NC(=S)Nc2cccc(S(=O)(=O)N3CCCCC3)c2)cc1 returned Hep lipid drop inactive, ADAM10 inh inactive, aDG glyco act inactive, ADAM17 inh inactive, V-ATPase pH inactive, MPTP block 68 and MPTP counter 88.
`Cc1cc(C(=O)NC2CCCc3c2cnn3-c2cccc(C)c2C)n(C)n1` (stereo unspecified) gave Hep lipid drop inactive, ADAM10 inh inactive, aDG glyco act inactive, ADAM17 inh inactive, V-ATPase pH inactive, MPTP block 90.4 and MPTP counter 107.9.
For Cc1ccc(-c2noc(C3CCN(S(=O)(=O)c4ccc5c(c4)OCCO5)CC3)n2)o1 the results were ADAM10 inh inactive, aDG glyco act inactive, ADAM17 inh inactive, V-ATPase pH inactive, MPTP block 52 and MPTP counter 64.
For Cc1ccc(SCc2c(-c3ccccc3)nn(C)c2Cl)cc1 the results were ADAM10 inh inactive, aDG glyco act inactive, ADAM17 inh inactive, V-ATPase pH inactive and MPTP block inactive.
Screening O=C(Nc1ccc(C(=O)O)cc1)Nc1ccc([N+](=O)[O-])cc1 returned Hep lipid drop inactive, ADAM10 inh inactive, aDG glyco act inactive, ADAM17 inh inactive, V-ATPase pH inactive and MPTP block inactive.
O=C(Nc1cccc(S(=O)(=O)N2CCCCC2)c1)Nc1ccc(Cl)cc1Cl was read as Hep lipid drop inactive, ADAM10 inh inactive, aDG glyco act inactive, ADAM17 inh inactive, V-ATPase pH inactive, MPTP block 85 and MPTP counter 73.
O=C(CSc1nnc(-c2ccccc2)n1-c1ccc(Cl)cc1)c1ccccc1Br was read as ADAM10 inh inactive and ADAM17 inh inactive.
Cc1cc(NC(=O)Nc2cccc(Cl)c2)n(-c2ccccn2)n1 was read as Hep lipid drop inactive, ADAM10 inh inactive, aDG glyco act inactive, ADAM17 inh inactive, V-ATPase pH inactive and MPTP block inactive.
`CN1CC2=Cc3ccccc3OC23Oc2ccccc2C=C3C1` gave ADAM10 inh inactive, aDG glyco act inactive, ADAM17 inh inactive, V-ATPase pH inactive, MPTP block 65, MPTP counter inactive, MPTP swell DR inactive and MPTP cs DR inactive.
`CC(=O)c1c(C)[nH]c(C(=O)CSc2ncnc3sc(-c4ccccc4)cc23)c1C` gave Hep lipid drop inactive, ADAM10 inh inactive, aDG glyco act inactive, ADAM17 inh inactive, V-ATPase pH inactive, MPTP block 96 and MPTP counter 39.
CCC[C@H]1[C@@H](NC(=O)c2cccc(Cl)c2)CC[C@@]23CCCN2C(=O)CCC[C@@H]13 was read as ADAM10 inh inactive and ADAM17 inh inactive.
For Cn1nccc1C(=O)NC1CCCc2c1cnn2-c1ccc(C(C)(C)C)cc1 (stereo unspecified) the results were Hep lipid drop inactive, ADAM10 inh inactive, aDG glyco act inactive, ADAM17 inh inactive, V-ATPase pH inactive, MPTP block 97.8 and MPTP counter 103.5.
Screening O=C(CSc1nc2ccc(Cl)cc2[nH]1)c1ccc2c(c1)OCO2 returned ADAM10 inh inactive, aDG glyco act inactive, ADAM17 inh inactive, V-ATPase pH inactive and MPTP block inactive.
Screening COc1ccc(NC(=O)C2Cc3c(-c4ccccc4)ccnc3O2)cc1OC (stereo unspecified) returned aDG glyco act inactive, MPTP block 59 and MPTP counter 85.
`Cc1ccc(C)c(NC(=S)NC(NC(=O)/C=C/c2ccccc2)C(Cl)(Cl)Cl)c1` (stereo unspecified) gave ADAM10 inh inactive, aDG glyco act inactive, ADAM17 inh inactive, V-ATPase pH inactive, MPTP block 100 and MPTP counter 65.
Cc1ccc2c(c1)C(CS(=O)(=O)NCCc1ccccc1)NC2 (stereo unspecified) was read as ADAM10 inh inactive and ADAM17 inh inactive.
O=C(Nc1cc(Cl)ccc1Cl)N1CCCC1 was read as Hep lipid drop inactive, ADAM10 inh inactive, aDG glyco act inactive, ADAM17 inh inactive, V-ATPase pH inactive and MPTP block inactive.
For O=C(NC(=S)NN1CCCCC1c1cccnc1)c1ccc(Cl)cc1Cl (stereo unspecified) the results were Hep lipid drop inactive, ADAM10 inh inactive, aDG glyco act inactive, ADAM17 inh inactive, V-ATPase pH inactive, MPTP block 52.0 and MPTP counter 65.3.
Screening COc1ccc(/C=N/NC(=O)c2cc(Br)ccc2O)cc1Cn1cc(Cl)cn1 returned Hep lipid drop inactive, ADAM10 inh inactive, aDG glyco act inactive, ADAM17 inh inactive, V-ATPase pH inactive, MPTP block 67.6 and MPTP counter 53.5.
`CCOc1ccccc1NC(=O)N1CCCC1C(=O)NCc1ccco1` (stereo unspecified) gave Hep lipid drop inactive, ADAM10 inh inactive, aDG glyco act inactive, ADAM17 inh inactive, V-ATPase pH inactive and MPTP block inactive.
Screening Cc1cc(NC(=O)Nc2cccc(Cl)c2)n(-c2ccccc2)n1 returned Hep lipid drop inactive, ADAM10 inh inactive, aDG glyco act inactive, ADAM17 inh inactive, V-ATPase pH inactive, MPTP block 58 and MPTP counter 86.
Cc1c(Cl)cccc1NC(=S)NCCc1ccc(C(F)(F)F)cc1 was read as Hep lipid drop inactive, ADAM10 inh inactive, aDG glyco act inactive, ADAM17 inh inactive, V-ATPase pH inactive, MPTP block 98 and MPTP counter 96.
